The target of one data set is Cytochrome P450 2C19 (Homo sapiens, UniProt P33261). Briefly: Inhibition of human CYP2C19. The data set is classed as ADME.
Another data set addresses CYP3A4 (Homo sapiens, UniProt P08684). Briefly: Inhibition of human CYP3A4 at 10 uM. The data set is classed as ADME.
Data set [1] has as its target Xanthine dehydrogenase/oxidase (Bos taurus, UniProt P80457). Briefly: Inhibition of bovine milk xanthine oxidoreductase. An outline of the steps: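 Bovine milk XO (2 mU/mL) with 15 µM xanthine in 50 mM phosphate buffer, pH 7.4, at 25 °C, with or without compound. Uric acid formation read as absorbance rise at 292 nm. Initial rate taken from 0 to 2.5 min and used for IC50.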

The next data set has as its target Cytochrome P450 2C9 (Homo sapiens, UniProt P11712). Kind of data set: Inhibition of human CYP2C9. In kind it is ADME.
In data set [2] the test system is Rattus norvegicus. Kind of data set: Reduction of uric acid level in rat serum at 0.3 mg/kg, po after 6 hrs by phosphotungstic acid method. Details: scale not given: the % may be the effect or the level left. In kind it is functional. The essentials: (§1)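 Rats dosed orally. Blood drawn from the orbital sinus 6 h post-dose, clotted 1 h at room temperature and centrifuged. Serum uric acid measured by the phosphotungstic acid method.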

A short description of data set [3]: Cmax in rat at 1 mg/kg, po. Details: dose 1 mg/kg, route oral. The note with it: in vivo. The data set is classed as ADME, organism-based. An outline of the steps: (§2)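 Compounds given orally to rats; blood taken from the jugular vein at set times and centrifuged to plasma. Plasma aliquots were mixed with acetonitrile containing an internal standard, then centrifuged.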

The target in the next data set is T1, Cytochrome P450 1A2 (Homo sapiens, UniProt P05177).
T1 sequence (P05177 whole entry): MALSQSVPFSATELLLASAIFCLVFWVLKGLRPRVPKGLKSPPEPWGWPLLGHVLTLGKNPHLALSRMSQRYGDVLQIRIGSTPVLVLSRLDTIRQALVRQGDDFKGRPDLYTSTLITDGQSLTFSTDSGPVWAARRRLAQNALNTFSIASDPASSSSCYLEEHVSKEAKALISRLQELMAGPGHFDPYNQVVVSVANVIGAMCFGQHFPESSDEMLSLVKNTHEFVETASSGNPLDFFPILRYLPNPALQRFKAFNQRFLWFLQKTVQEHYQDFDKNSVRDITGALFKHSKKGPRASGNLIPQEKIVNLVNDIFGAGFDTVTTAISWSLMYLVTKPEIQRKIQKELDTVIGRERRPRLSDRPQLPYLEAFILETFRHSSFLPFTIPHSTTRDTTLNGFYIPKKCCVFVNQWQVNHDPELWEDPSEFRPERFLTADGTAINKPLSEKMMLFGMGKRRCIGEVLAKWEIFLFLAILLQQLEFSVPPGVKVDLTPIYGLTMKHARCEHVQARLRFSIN
Briefly: Inhibition of human CYP1A2. The data set is classed as ADME.

Another data set concerns the target Cytochrome P450 2D6 (Homo sapiens, UniProt P10635). Kind of data set: Inhibition of human CYP2D6. The data set is classed as ADME.
The test system of data set [4] is Rattus norvegicus. Briefly: Reduction of uric acid level in rat serum at 1 mg/kg, po after 6 hrs by phosphotungstic acid method. In kind it is functional. Details: scale not given: the % may be the effect or the level left. An outline of the steps:
as §1

Data set [5] in a line: Half life in rat at 3 mg/kg, po. In kind it is ADME, organism-based. Details: dose 3 mg/kg, route oral. The note with it: in vivo. An outline of the steps:
as §2

A short description of data set [6]: Cmax in rat at 3 mg/kg, po. To be noted: in vivo. Details: dose 3 mg/kg, route oral. The data set is classed as ADME, organism-based. An outline of the steps: as §2

Data on 22 compounds can be found in ChEMBL document CHEMBL1139290, “Design, synthesis, and pharmacological and pharmacokinetic evaluation of 3-phenyl-5-pyridyl-1,2,4-triazole derivatives as xanthine oxidoreductase inhibitors” (Bioorg Med Chem Lett, 2009).

A value given as a limit tells only on which side of the number the result lay.

Sequence of Xanthine dehydrogenase/oxidase (P80457 whole entry): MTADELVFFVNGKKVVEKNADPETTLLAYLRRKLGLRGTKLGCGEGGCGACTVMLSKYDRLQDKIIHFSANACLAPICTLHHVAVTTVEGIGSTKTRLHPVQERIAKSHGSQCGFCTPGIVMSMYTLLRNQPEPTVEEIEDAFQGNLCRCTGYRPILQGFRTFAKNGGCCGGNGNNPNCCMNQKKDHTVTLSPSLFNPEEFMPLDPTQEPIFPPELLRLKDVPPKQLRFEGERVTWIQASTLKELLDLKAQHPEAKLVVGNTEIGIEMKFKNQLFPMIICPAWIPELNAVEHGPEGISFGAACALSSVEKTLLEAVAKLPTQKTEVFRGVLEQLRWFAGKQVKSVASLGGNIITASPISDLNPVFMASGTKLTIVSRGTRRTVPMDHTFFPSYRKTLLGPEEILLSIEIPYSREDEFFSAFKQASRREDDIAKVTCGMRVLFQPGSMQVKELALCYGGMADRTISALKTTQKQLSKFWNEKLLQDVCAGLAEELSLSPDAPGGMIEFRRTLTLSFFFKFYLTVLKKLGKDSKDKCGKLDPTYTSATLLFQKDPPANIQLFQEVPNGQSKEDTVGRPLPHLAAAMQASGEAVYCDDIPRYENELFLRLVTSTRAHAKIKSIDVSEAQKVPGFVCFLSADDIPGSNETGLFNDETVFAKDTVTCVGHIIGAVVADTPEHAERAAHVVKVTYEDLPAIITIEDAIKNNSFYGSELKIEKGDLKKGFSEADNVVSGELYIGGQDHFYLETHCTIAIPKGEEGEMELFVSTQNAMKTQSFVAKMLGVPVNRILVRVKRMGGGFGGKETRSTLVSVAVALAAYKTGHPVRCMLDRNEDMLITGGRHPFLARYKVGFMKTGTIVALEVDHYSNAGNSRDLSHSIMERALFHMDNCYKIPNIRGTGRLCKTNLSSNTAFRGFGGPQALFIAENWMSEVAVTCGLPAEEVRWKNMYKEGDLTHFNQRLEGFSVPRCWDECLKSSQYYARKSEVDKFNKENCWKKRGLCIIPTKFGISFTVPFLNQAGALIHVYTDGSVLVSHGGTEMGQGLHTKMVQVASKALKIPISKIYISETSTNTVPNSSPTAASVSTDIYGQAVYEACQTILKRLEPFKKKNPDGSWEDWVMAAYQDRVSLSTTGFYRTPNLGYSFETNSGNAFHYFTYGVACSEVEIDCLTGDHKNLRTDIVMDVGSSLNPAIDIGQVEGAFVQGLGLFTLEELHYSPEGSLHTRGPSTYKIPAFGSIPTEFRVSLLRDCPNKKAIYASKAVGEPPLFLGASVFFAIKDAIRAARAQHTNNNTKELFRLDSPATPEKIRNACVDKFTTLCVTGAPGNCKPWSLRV
Sequence of CYP3A4 (P08684 whole entry): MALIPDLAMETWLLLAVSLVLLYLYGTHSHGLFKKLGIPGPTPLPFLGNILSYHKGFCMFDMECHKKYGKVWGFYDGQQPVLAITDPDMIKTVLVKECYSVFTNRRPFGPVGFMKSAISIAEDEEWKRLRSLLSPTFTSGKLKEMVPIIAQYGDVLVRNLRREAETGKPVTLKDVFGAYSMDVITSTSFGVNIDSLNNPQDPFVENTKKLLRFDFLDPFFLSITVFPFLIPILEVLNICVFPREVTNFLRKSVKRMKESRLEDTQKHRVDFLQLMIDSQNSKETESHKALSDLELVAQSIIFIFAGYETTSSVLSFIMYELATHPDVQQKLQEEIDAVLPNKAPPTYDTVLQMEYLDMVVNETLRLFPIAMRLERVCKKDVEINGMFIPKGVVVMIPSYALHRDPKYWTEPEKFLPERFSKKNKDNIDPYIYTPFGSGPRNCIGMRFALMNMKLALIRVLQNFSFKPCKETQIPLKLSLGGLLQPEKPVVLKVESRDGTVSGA
Sequence of Cytochrome P450 2C9 (P11712 whole entry): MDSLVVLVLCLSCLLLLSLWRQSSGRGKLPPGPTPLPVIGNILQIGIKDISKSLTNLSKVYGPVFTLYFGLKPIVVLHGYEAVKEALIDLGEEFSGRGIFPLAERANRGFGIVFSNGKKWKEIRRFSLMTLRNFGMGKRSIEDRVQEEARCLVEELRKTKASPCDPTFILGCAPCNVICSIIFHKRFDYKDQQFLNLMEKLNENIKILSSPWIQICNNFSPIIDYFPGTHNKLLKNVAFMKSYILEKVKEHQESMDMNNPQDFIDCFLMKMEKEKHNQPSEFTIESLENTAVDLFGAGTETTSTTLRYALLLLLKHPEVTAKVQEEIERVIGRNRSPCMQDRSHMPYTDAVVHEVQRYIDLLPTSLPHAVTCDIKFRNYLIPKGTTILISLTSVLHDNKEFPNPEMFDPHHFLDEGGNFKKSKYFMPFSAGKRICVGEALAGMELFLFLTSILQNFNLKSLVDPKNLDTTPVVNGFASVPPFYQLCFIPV
Sequence of Cytochrome P450 2C19 (P33261 whole entry): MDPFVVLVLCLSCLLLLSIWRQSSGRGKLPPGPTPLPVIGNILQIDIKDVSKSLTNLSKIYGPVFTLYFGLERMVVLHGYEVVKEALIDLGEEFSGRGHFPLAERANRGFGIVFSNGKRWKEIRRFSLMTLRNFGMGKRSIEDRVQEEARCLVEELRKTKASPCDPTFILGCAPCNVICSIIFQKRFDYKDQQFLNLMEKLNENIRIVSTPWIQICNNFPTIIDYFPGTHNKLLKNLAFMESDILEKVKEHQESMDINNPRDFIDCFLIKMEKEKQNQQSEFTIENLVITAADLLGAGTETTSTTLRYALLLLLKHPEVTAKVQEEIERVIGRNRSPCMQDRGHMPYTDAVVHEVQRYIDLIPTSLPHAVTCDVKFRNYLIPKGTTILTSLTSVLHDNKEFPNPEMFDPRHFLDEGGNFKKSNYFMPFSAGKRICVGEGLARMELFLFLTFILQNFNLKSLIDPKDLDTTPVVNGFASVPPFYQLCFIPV
Sequence of Cytochrome P450 2D6 (P10635 whole entry): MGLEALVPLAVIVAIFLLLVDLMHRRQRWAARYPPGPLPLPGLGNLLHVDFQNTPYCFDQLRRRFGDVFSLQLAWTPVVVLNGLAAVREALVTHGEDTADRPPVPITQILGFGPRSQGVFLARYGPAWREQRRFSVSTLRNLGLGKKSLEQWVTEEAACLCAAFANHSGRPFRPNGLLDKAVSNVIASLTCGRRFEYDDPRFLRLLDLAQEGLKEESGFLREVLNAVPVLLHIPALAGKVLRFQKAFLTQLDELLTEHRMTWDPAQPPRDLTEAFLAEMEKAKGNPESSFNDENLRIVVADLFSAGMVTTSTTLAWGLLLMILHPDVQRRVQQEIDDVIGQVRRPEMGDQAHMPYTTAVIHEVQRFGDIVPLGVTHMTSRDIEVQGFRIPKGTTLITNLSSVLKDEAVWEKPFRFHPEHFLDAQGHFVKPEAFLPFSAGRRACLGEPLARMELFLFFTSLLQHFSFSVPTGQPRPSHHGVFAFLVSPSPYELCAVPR

One may read the inhibition as the drop in the measured response relative to a control, in per cent. For orientation: IC50 means the midpoint of a concentration-inhibition curve. What is called Cmax is the peak of the concentration-time curve. In the case of `CC(C)COc1ccc(-c2n[nH]c(-c3ccncc3)n2)cc1[N+](=O)[O-]`, the Activity entry is “Active” at Cytochrome P450 2C19; “Active” at Cytochrome P450 2C9; 33.7% in the data set with Rattus norvegicus [2]; “Active” on Cytochrome P450 1A2; “Active” at Cytochrome P450 2D6. Besides, on CYP3A4, the inhibition at 10 µM turned out to be 80.9%. Moreover, the IC50 in data set [1] was 3.7 nM. In addition, the concentration in data set [3] peaked (Cmax) at 13.8 ng/mL.

Take `CC(C)COc1ccc(-c2nc(-c3ccnc(Cl)c3)n[nH]2)cc1[N+](=O)[O-]`: at CYP3A4, the inhibition at 10 µM amounted to 7.1%. Also, the Activity in the data set on Rattus norvegicus [4] was 40.6%.

Consider `CCCCOCCOCCOc1ccc(-c2nc(-c3ccnc(C)c3)n[nH]2)cc1C#N`, for which it took 26 nM to reach half-maximal inhibition in [1] (IC50). In addition, in the data set on Rattus norvegicus [2], the Activity was 10.1%.

For `CC(C)COc1ccc(NC(=O)Nc2ccncc2)cc1[N+](=O)[O-]`, in [1], the IC50 came to 15 nM. Besides, the Activity with Rattus norvegicus [2] is listed as -3.2%.

For `Cc1cc(-c2nnc(-c3ccc(OCC(C)C)c(C(=O)O)c3)[nH]2)ccn1`, in data set [1], the IC50 is more than 10000 nM.

As to `CC(C)COc1ccc(NC(=O)C(=O)O)cc1Cl`, 7300 nM corresponded to half-maximal inhibition in data set [1] (IC50).

For orientation: half-life means the time needed for the level to fall by half in the phase considered. As to `COCCOCCOc1ccc(-c2nc(-c3ccnc(C)c3)n[nH]2)cc1C#N`, on CYP3A4, the inhibition at 10 µM was -6.7%. The compound also gave a half-life in data set [5] of 58.2 min. In data set [1], inhibition was half-maximal at 31 nM (IC50). Further, the Activity with Rattus norvegicus [2] turned out to be 52%. Further, the concentration in data set [6] peaked (Cmax) at 712 ng/mL.

Consider `COCCOCOc1ccc(-c2nc(-c3ccnc(C)c3)n[nH]2)cc1C#N`, for which the inhibition at 10 µM on CYP3A4 was found to be 16.5%. This compound had a half-life in [5] of 27 min. Besides, in [1], half-maximal inhibition (IC50) was put at 24 nM. Further, in the data set with Rattus norvegicus [2], the Activity is on record as 40%. In data set [6], this compound registered a Cmax of 360 ng/mL.

In data set [1], `Cc1cc(-c2nnc(-c3ccc(OCC(=O)O)c(C#N)c3)[nH]2)ccn1` displayed an IC50 of 110 nM.

`Cc1cc(-c2n[nH]c(-c3ccc(OCCO)c(C#N)c3)n2)ccn1` came in with an IC50 in [1] of 40 nM. Also, the Activity in the data set with Rattus norvegicus [2] is on record as 10.9%.

Turning to `COCOc1ccc(-c2nc(-c3ccnc(C)c3)n[nH]2)cc1C#N`, in data set [1], the IC50 was found to be 24 nM. Also, the Activity in the data set on Rattus norvegicus [2] is given as 27%.

Take `Cc1cc(-c2n[nH]c(-c3ccc(OCC4COC(C)(C)O4)c(C#N)c3)n2)ccn1` (stereo not given): half-maximal inhibition in data set [1] (IC50) required 60 nM. For the same compound, the Activity with Rattus norvegicus [2] is given as 27.9%.

`COCCOc1ccc(-c2nc(-c3ccnc(C)c3)n[nH]2)cc1C#N` gave an IC50 in data set [1] of 64 nM. Also, the Activity in the data set on Rattus norvegicus [2] came to 36.5%.

`Cc1cc(-c2n[nH]c(-c3ccc(O)c(C#N)c3)n2)ccn1`: the IC50 in [1] was 43 nM. In the data set with Rattus norvegicus [2], the Activity is on record as -8.2%.

`CCOC(=O)c1cc(-c2nc(-c3ccnc(C)c3)n[nH]2)ccc1OCC(C)C`: half-maximal inhibition in data set [1] (IC50) was put at 20 nM. For the same compound, the Activity with Rattus norvegicus [2] stood at 42.4%.

In data set [1], `CC(C)COc1ccc(-c2nc(-c3ccccn3)n[nH]2)cc1[N+](=O)[O-]` displayed an IC50 of more than 10000 nM.

As to `Cc1cc(-c2n[nH]c(-c3ccc(OCCOCCOCCCl)c(C#N)c3)n2)ccn1`, the half-life in [5] is 31.2 min. In [1], the IC50 stood at 21 nM. The Activity in the data set with Rattus norvegicus [2] is listed as 40.7%. The compound also returned a Cmax in data set [6] of 684 ng/mL.

Turning to `CC(C)COc1ccc(-c2nc(-c3cccnc3)n[nH]2)cc1[N+](=O)[O-]`, the inhibition at 10 µM against CYP3A4 turned out to be 18.2%. The compound also showed an IC50 in [1] of 5900 nM.

For `Cc1cc(-c2nc(-c3ccc(OCC(C)C)c([N+](=O)[O-])c3)n[nH]2)ccn1`, on CYP3A4, the inhibition at 10 µM is 7.7%. In data set [1], this compound had an IC50 of 10 nM. Further, the Activity in the data set on Rattus norvegicus [2] is given as 39.1%. This compound yielded a Cmax in [3] of 7.8 ng/mL.

As for `Cc1cc(-c2nc(-c3ccc(OCC(C)C)c(C#N)c3)n[nH]2)ccn1`, the inhibition at 10 µM at CYP3A4 amounted to 16.8%. In addition, the half-life in data set [5] is 22.2 min. Also, in data set [1], the IC50 came out at 17 nM. For the same compound, the Activity in the data set with Rattus norvegicus [2] is reported as 46%. The highest concentration (Cmax) in data set [3] turned out to be 4.5 ng/mL; in [6], 16.7 ng/mL.

Turning to `Cc1cc(-c2nnc(-c3ccc(OCC(C)C)c([N+](=O)[O-])c3)[nH]2)cc(Cl)n1`, the inhibition at 10 µM against CYP3A4 amounted to 10.9%. In addition, the IC50 in data set [1] was more than 10000 nM.

On to `COc1cc(-c2n[nH]c(-c3ccc(OCC(C)C)c([N+](=O)[O-])c3)n2)ccn1`, for which the inhibition at 10 µM against CYP3A4 was found to be 6.4%. Further, the IC50 in data set [1] was more than 10000 nM.
